Source: ChEMBL document CHEMBL3739264, “Synthesis and bio-evaluation of novel quinolino-stilbene derivatives as potential anticancer agents” (Bioorg Med Chem, 2015)
Activity calls are given as the source filed them. The rule behind the calls is not given here.

What was measured:
MDA-MB-231 [1] = experiment: Cell cycle arrest in human MDA-MB-231 cells assessed as accumulation at sub-G1 phase at 6 uM after 48 hrs by flow cytometry analysis relative to control; type: functional
In short: (§1)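 Cells seeded overnight at about 1 × 10^6 per plate, treated next morning, and harvested at set times. Fixed in 75% ethanol at -20°C for 12-24 h, then stained 1 h in PBS with 0.3% NP-40, 100 µg/ml RNase A and 100 µg/ml propidium iodide. Phase distribution read from DNA content by flow cytometry against sham-treated cells.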

[2] = Cell cycle arrest in human MCF10A cells assessed as accumulation at S phase at 6 uM after 24 hrs by flow cytometry analysis relative to control; type: functional, cell-based; details: MCF-10A
In short: (§2)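 About 1 × 10^6 cells per plate seeded overnight, then treated with compound and harvested at set times. Cells fixed in 75% ethanol at -20°C for 12-24 h and stained 1 h with 100 µg/ml PI, 100 µg/ml RNase A and 0.3% NP-40 in PBS. DNA content measured by flow cytometry; phase fractions compared with sham-treated cells.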

[3] = Cell cycle arrest in human MCF10A cells assessed as accumulation at sub-G1 phase at 6 uM after 48 hrs by flow cytometry analysis relative to control; type: functional, cell-based; details: MCF-10A; in short: as §2
HeLa [4] = experiment: Cell cycle arrest in human HeLa cells assessed as accumulation at G2/M phase at 6 uM after 72 hrs by flow cytometry analysis relative to control; type: functional; in short: as §2
[5] = Cell cycle arrest in human MCF10A cells assessed as accumulation at G2/M phase at 6 uM after 24 hrs by flow cytometry analysis relative to control; type: functional, cell-based; details: MCF-10A; in short: as §2
HeLa [6] = experiment: Cell cycle arrest in human HeLa cells assessed as accumulation at G0-G1 phase at 6 uM after 72 hrs by flow cytometry analysis relative to control; type: functional; in short: as §2
HeLa [7] = experiment: Cell cycle arrest in human HeLa cells assessed as accumulation at G2/M phase at 6 uM after 24 hrs by flow cytometry analysis relative to control; type: functional; in short: as §2
HeLa [8] = experiment: Induction of mitosis arrest in human HeLa cells assessed as condensation of chromosome at 6 uM after 12 hrs using DAPI staining by immunofluorescence microscopic analysis; type: functional, cell-based
In short: (§3)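 HeLa cells on coverslips treated 12 h, fixed in ice-cold methanol at -20°C. Stained with anti-α-tubulin and anti-lamin A (primary 1:200 overnight at 4°C, fluorescent secondary 1 h) and DAPI for DNA. Mitotic morphology scored by fluorescence microscopy.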

HeLa [9] = experiment: Cell cycle arrest in human HeLa cells assessed as accumulation at S phase at 6 uM after 12 hrs by flow cytometry analysis relative to control; type: functional; in short: as §2
[10] = Antiproliferative activity against human 184B5 cells after 72 hrs by SRB assay; type: cell-based; details: 184B5, 72 h
In short: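 Cells seeded at 4,000-5,000/well for 16 h, then exposed 72 h to serial dilutions of compound in DMSO; sham DMSO as 100% and TCA-treated wells as 0%. Fixed in 10% TCA at 4°C for 1 h, stained with 0.4% SRB for 30 min, dye solubilised in 10 mmol Tris pH 10.5, read at 540 nm. IC50 from sigmoidal dose-response curves; two biological replicates, four technical each.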

HeLa [11] = experiment: Cell cycle arrest in human HeLa cells assessed as accumulation at sub-G1 phase at 6 uM after 72 hrs by flow cytometry analysis relative to control; type: functional; in short: as §2
[12] = Cell cycle arrest in human MCF10A cells assessed as accumulation at S phase at 6 uM after 48 hrs by flow cytometry analysis relative to control; type: functional, cell-based; details: MCF-10A; in short: as §2
MDA-MB-231 [13] = experiment: Cell cycle arrest in human MDA-MB-231 cells assessed as accumulation at S phase at 6 uM after 48 hrs by flow cytometry analysis relative to control; type: functional; in short: as §2
HeLa [14] = experiment: Cell cycle arrest in human HeLa cells assessed as accumulation at S phase at 6 uM after 72 hrs by flow cytometry analysis relative to control; type: functional; in short: as §2
HeLa [15] = experiment: Induction of apoptosis in human HeLa cells assessed as increase of PARP cleavage at 6 uM after 48 hrs by Western blot analysis; type: functional, cell-based
In short: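 HeLa cells were sham-treated or given 6 µM and collected at set times. Lysed on ice in Tris pH 7.4/NaCl/EDTA/1% Triton X-100 with PMSF and protease inhibitors. 30-40 µg protein run on 8 or 10% gels, blotted to PVDF, probed overnight at 4°C and detected by ECL. Band levels normalized to GAPDH.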

HeLa [16] = experiment: Induction of apoptosis in human HeLa cells assessed as membrane blebbing at 6 uM after 48 hrs by time lapse microscopy analysis; type: functional, cell-based
In short: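 Treated HeLa cells were followed by time-lapse microscopy, with images taken at set time points.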

MDA-MB-231 [17] = experiment: Cell cycle arrest in human MDA-MB-231 cells assessed as accumulation at sub-G1 phase at 6 uM after 72 hrs by flow cytometry analysis relative to control; type: functional; in short: as §1
MDA-MB-231 [18] = experiment: Cell cycle arrest in human MDA-MB-231 cells assessed as accumulation at S phase at 6 uM after 12 hrs by flow cytometry analysis relative to control; type: functional; in short: as §2
[19] = Cell cycle arrest in human MCF10A cells assessed as accumulation at G2/M phase at 6 uM after 72 hrs by flow cytometry analysis relative to control; type: functional, cell-based; details: MCF-10A; in short: as §2
HeLa [20] = experiment: Cell cycle arrest in human HeLa cells assessed as accumulation at G2/M phase at 6 uM after 12 hrs by flow cytometry analysis relative to control; type: functional; in short: as §2
MDA-MB-231 [21] = experiment: Cell cycle arrest in human MDA-MB-231 cells assessed as accumulation at G2/M phase at 6 uM after 12 hrs by flow cytometry analysis relative to control; type: functional; in short: as §2
[22] = Cell cycle arrest in human MCF10A cells assessed as accumulation at G2/M phase at 6 uM after 48 hrs by flow cytometry analysis relative to control; type: functional, cell-based; details: MCF-10A; in short: as §2
[23] = Cell cycle arrest in human MCF10A cells assessed as accumulation at G0-G1 phase at 6 uM after 12 hrs by flow cytometry analysis relative to control; type: functional, cell-based; details: MCF-10A; in short: as §2
[24] = Cell cycle arrest in human MCF10A cells assessed as accumulation at sub-G1 phase at 6 uM after 24 hrs by flow cytometry analysis relative to control; type: functional, cell-based; details: MCF-10A; in short: as §2
MDA-MB-231 [25] = experiment: Cell cycle arrest in human MDA-MB-231 cells assessed as accumulation at G0-G1 phase at 6 uM after 72 hrs by flow cytometry analysis relative to control; type: functional; in short: as §2
MDA-MB-231 [26] = experiment: Cell cycle arrest in human MDA-MB-231 cells assessed as accumulation at G0-G1 phase at 6 uM after 24 hrs by flow cytometry analysis relative to control; type: functional; in short: as §2
MDA-MB-231 [27] = experiment: Cell cycle arrest in human MDA-MB-231 cells assessed as accumulation at G2/M phase at 6 uM after 72 hrs by flow cytometry analysis relative to control; type: functional; in short: as §2
HeLa [28] = experiment: Induction of mitosis arrest in human HeLa cells assessed as disoriented tubulin structure at 6 uM after 12 hrs using DAPI staining by immunofluorescence microscopic analysis; type: functional, cell-based; in short: as §3
MDA-MB-231 [29] = experiment: Cell cycle arrest in human MDA-MB-231 cells assessed as accumulation at sub-G1 phase at 6 uM after 24 hrs by flow cytometry analysis relative to control; type: functional; in short: as §1
HeLa [30] = experiment: Decrease of Wee-1 level in human HeLa cells at 6 uM after 48 hrs by Western blot analysis
HeLa [31] = experiment: Cell cycle arrest in human HeLa cells assessed as accumulation at sub-G1 phase at 6 uM after 12 hrs by flow cytometry analysis relative to control; type: functional; in short: as §2

With `FC(F)(F)c1cccc(/C=C\c2cc3ccccc3nc2Cl)c1` the Activity (MDA-MB-231 [1]) was 23.8%, the Activity [2] was 34.3% and the Activity [3] was 12.9%. It also gave an Activity (HeLa [4]) of 12.1%, an Activity [5] of 8.3% and an Activity (HeLa [6]) of 22.9%. For the same compound, the Activity (HeLa [7]) was 56.9%, the Activity (HeLa [8]) was “Active” and the Activity (HeLa [9]) was 8.9%. The IC50 [10] was 6.15 µM, the Activity (HeLa [11]) was 46% and the Activity [12] was 17.9%. The Activity (MDA-MB-231 [13]) was 15.4%, the Activity (HeLa [14]) was 17.7% and the Activity (HeLa [15]) was “Active”. For the same compound, the Activity (HeLa [16]) was “Active”, the Activity (MDA-MB-231 [17]) was 31.3% and the Activity (MDA-MB-231 [18]) was 18.2%. The Activity [19] was 4.9%, the Activity (HeLa [20]) was 78.9% and the Activity (MDA-MB-231 [21]) was 47.4%. The Activity [22] was 6.2%, the Activity [23] was 31.3% and the Activity [24] was 7.3%. The Activity (MDA-MB-231 [25]) was 34.6%, the Activity (MDA-MB-231 [26]) was 34% and the Activity (MDA-MB-231 [27]) was 14.4%. For the same compound, the Activity (HeLa [28]) was “Active”, the Activity (MDA-MB-231 [29]) was 12.8% and the Activity (HeLa [30]) was “Active”. It also gave an Activity (HeLa [31]) of 3.6%.
